Source: PubChem (several laboratories)
SKN-1 block – C. elegans SKN-1 inhibition | C. elegans VP596 Pgst-4::GFP/RFP ratio, acrylamide-induced, 24 h | inhibition, % at 21.8 µM | actives 0.49% (n = 360,000);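 active means interference check ratio from 0.5 to 1.5 plus GFP to RFP signal ratio inhibition reaching or exceeding a fixed threshold, cut at about 30% in these data, passing the limit was not always enough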
rRNA inh HTS – inhibits bacterial ribosomal RNA function over humanized ribosomes; actives 1.6% (n = 350,000); AID 720706; GFP signal change (wild-type ribosome), % (no concentration beside the values); E. coli WT GFP vs humanized-ribosome RFP mutants, fluorescence, 24 h; hits give low values; DMSO median 0, no signal -100;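 active means significant combined selectivity score with lowered wild-type GFP, culture density cut under 30%, mutant RFP and density less affected; inactive means any of these conditions unmet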
hiPSC survival – hiPSC single-cell survival enhancement | survival enhancement, % at 20 µM | actives 0.044% (n = 360,000) | AID 602274 | ATPlite luminescence; 100% = ROCK inhibitor wells, 0% = DMSO; in the data active means survival enhancement above about 18%;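 further: cells exposed to compounds for 16 hours before the ATP read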
Cneo AK release – Cryptococcus neoformans lysis via adenylate kinase release; C. neoformans lysis, adenylate kinase release luminescence, 4 h; normalised: neutral wells 0, clomiphene wells 100; lysis activity, % at 15 µM; actives 0.2% (n = 360,000); AID 651654;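 active means mean lysis activity across replicates of at least 80%, whatever share of replicates individually reach that level; inactive means mean lysis activity below 80%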
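Schedule: static 4 h at 37 °C with compound, 1 h detection; system: C. neoformans cells; benchmarks: Clomiphene as positive control; buffer or medium: fresh YPD medium; measure: luminescence rise reflecting yeast cell lysis; measured by: luminescent adenylate kinase detection reagent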
MT1-MMP act inh – blocks activation of human MT1-MMP; P50281; HT1080 RFP-PRO-GFP cells, GFP/RFP ratio fluorescence, overnight; percent of plate control window, DMSO zero; GFP/RFP ratio change, % at 20 µM; actives 0.061% (n = 360,000); AID 651647;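 active means GFP/RFP ratio change of at least 30% with cell ATP level not reduced by more than half and red fluorescence within 50% of control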
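Compound: 20 µM single dose, 1% DMSO / System: HT1080 RFP-PRO-GFP cells / Controls: DMSO and RFP-L50D-GFP cell wells / Read-out basis: GFP/RFP fluorescence ratio / Schedule: overnight compound exposure at 37 °C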
DAGLB inh – blocks human DAGLB lipase activity. actives 0.059% (n = 340,000). AID 504411. inhibition, % at 5.17 µM. Q8NCG7. HEK293T DAGLB membrane lysate, EnzChek fluorogenic substrate; in the data active means inhibition above about 34%;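 further: 0% = enzyme with vehicle and 100% = wells lacking enzyme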
Target sequence (Q8NCG7 whole entry, looked up): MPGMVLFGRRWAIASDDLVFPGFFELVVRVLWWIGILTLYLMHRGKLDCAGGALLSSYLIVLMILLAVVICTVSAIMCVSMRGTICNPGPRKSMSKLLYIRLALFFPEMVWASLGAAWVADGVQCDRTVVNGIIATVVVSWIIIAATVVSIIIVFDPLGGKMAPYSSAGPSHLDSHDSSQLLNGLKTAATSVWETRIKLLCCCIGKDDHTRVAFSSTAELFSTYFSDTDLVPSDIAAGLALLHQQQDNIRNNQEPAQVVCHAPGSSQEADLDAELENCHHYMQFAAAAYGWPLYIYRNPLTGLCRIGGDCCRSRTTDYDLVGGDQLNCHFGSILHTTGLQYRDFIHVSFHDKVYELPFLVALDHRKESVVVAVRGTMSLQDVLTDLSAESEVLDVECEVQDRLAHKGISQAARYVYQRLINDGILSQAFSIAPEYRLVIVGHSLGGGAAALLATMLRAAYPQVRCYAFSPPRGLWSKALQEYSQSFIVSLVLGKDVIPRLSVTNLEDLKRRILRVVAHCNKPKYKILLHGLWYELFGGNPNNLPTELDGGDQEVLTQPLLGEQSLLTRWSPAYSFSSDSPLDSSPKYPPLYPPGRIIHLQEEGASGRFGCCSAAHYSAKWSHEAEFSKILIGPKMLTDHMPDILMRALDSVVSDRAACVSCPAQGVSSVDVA
AID977621 – growth inhibition of wild-type GFP E. coli, dose response, H69 mutant RFP, cherry-pick; 1,900 tested, under 10 active; activity change, negative = inhibition at 50 µM; E. coli wild-type GFP strain growth, fluorescence, 24 h; shares compounds with rRNA inh HTS;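 active means Wild-type ribosome reporter drop at least double the humanized mutant ribosome reporter drop, growth loss under a set limit; inconclusive means no clear call, values can overlap the other calls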;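 further: wild-type GFP and H69 mutant RFP strains grown together 50/50 in each well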
AID977628 – E. coli growth inhibition, wild-type GFP versus h24 humanized RFP strain, dose response, h24 mutant RFP vs wild-type GFP, cherry-pick | E. coli WT GFP strain growth, fluorescence, 24 h | activity change, negative = inhibition at 50 µM | 1,900 tested, under 10 active | shares compounds with rRNA inh HTS | AID 977628;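 active means compound lowering the normal-ribosome reporter at least twice as much as the humanized-ribosome reporter, growth loss under a set limit; inconclusive means no clear call, values can overlap the other calls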;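 further: wild-type GFP and h24 humanized RFP strains co-cultured 1 to 1 per well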
Starred values were filed as active, the others as inactive; ? = inconclusive; / = no result shown. In the library only some 1.8% were active in any assay of this set; here they are far more common.

SMILES | SKN-1 block | rRNA inh HTS | hiPSC survival | Cneo AK release | MT1-MMP act inh | DAGLB inh | AID977621 | AID977628
Cc1ccc(OCC(=O)O/N=C(\N)c2cccnc2)cc1 | -4 | 0 | 0 | / | 3 | -4 | / | /
Cc1cccc(SCC(=O)Nc2ccccc2[N+](=O)[O-])c1 | 11 | -26* | -1 | 3 | -2 | -7 | -4.3 | -15
Cn1c2ccccc2c2cc([N+](=O)[O-])ccc21 | 13 | 8 | 0 | / | -3 | 0 | / | /
O=C(c1ccccc1F)N1CC(=O)N2[C@H](CO)[C@H](c3ccc(-c4ccccc4)cc3)[C@@H]2C1 | / | 6 | / | / | / | / | / | /
COc1ccc(CN2CCC3CC2c2cc(Cl)ccc23)cc1 (stereo not drawn) | 11 | -21* | 2 | 1 | -1 | -3 | ? | ?
COc1ccc2c3c([nH]c2c1)[C@H](CO)N(Cc1ccccc1)CC31CN(C(=O)c2cccnc2)C1 | / | -10 | / | / | / | / | / | /
COc1ccc(-c2cc(C(=O)N3CCCCC3)no2)cc1OC | 4 | -23* | -1 | -2 | 4 | 0 | -7 | ?
CNNC(=S)Nc1cccc(C(F)(F)F)c1 | -1 | / | 1 | -2 | 0 | / | / | /
COc1ccc(NS(=O)(=O)c2ccc(NN=Cc3ccc(C(=O)O)cc3)c([N+](=O)[O-])c2)cc1 | / | 0 | / | / | / | / | / | /
Cc1ccccc1NC(=O)C1CCN(S(=O)(=O)c2cccs2)CC1 | 2 | 1 | 0 | 1 | -18 | 0 | / | /
CCCNC(=O)N1C[C@H](O)COC[C@@H]2O[C@H](CC(=O)N3CCN(C)CC3)CC[C@H]21 | / | -5 | / | -1 | / | / | / | /
CCOc1ccc(C(=O)Nc2cccc3cccnc23)cc1 | -1 | 8 | 0 | 0 | -4 | -10 | / | /
Cc1cc(C)nc(SCc2cn3c(C)cccc3n2)n1 | -7 | -19* | -1 | 2 | -1 | / | / | ?
COc1ccc(OC)c(NC(=O)CN(C)CC(=O)Nc2ccccc2Br)c1 | -3 | -25* | -1 | / | -5 | 1 | -20 | ?
O=C(NCCc1ccccn1)c1cccc(S(=O)(=O)N2CCc3ccccc32)c1 | 1 | -18* | 0 | -2 | 0 | 0 | / | ?
C[C@H]1CN([C@@H](C)CO)C(=O)c2cc(NS(=O)(=O)c3ccc(F)cc3)ccc2O[C@@H]1CN(C)Cc1ccc(Cl)c(Cl)c1 | / | -4 | / | 0 | / | / | / | /
CCC(C(=O)NC1CCCC1)n1c(-c2ccnc3ccccc23)nc2ccccc21 (stereo not drawn) | -12 | -14* | / | / | -11 | / | -16 | -14
CO[C@@H]1CN(C)C(=O)c2cc(NS(C)(=O)=O)ccc2OC[C@@H](C)N(S(C)(=O)=O)C[C@@H]1C | / | 2 | / | 1 | / | / | / | /
CC(=O)Nc1ccc(Nc2nc(C)c([N+](=O)[O-])c(N(C)c3ccccc3)n2)cc1 | -6 | -44* | 0 | / | 5 | 2 | ? | ?
COc1ccc(Nc2nc(-c3ccc(OC)cc3)cs2)cc1 | 7 | 10 | 0 | / | 1 | 1 | / | /
O=C(CSCc1cnn(-c2ccccc2)c1-n1cccc1)NCc1cccnc1 | -8 | -25* | 1 | -4 | 4 | -1 | 8.3 | -2.9
COCC(=O)N1[C@H](C(=O)N2CCCCC2)[C@@H](CO)[C@@H]2Cn3c(ccc(C4=CCCC4)c3=O)[C@@H]21 | / | 1 | / | -3 | / | / | / | /
COc1ccc(C(=O)N2C[C@H]3[C@@H](c4ccccc42)[C@@H](CO)N3Cc2ccc(Cl)cc2)cc1 | / | -51* | / | -3 | / | / | / | ?
CC(C)C[C@@H](CSc1ccccc1)N1CCN(CC(C)C)CCC1=O | 1 | -23* | 2 | 1 | 0 | -8 | ? | /
Cc1ccc(C2CCN(C(=S)NC(C)(C)C)C2)cc1 (stereo not drawn) | 12 | -7 | 0 | / | 3 | -5 | / | /
SMILES | SKN-1 block | rRNA inh HTS | hiPSC survival | Cneo AK release | MT1-MMP act inh | DAGLB inh | AID977621 | AID977628
C[C@H]1CC=CC[C@@H](c2ccc3c(c2)OCO3)NC(=O)[C@H](Cc2ccccc2)N(C)C(=O)c2ccccc2O1 (mixture of isomers) | / | -1 | / | / | / | / | / | /
COc1cccc(C(=O)N2C[C@@H]3[C@H](c4ccccc42)[C@H](CO)N3Cc2ccccc2Cl)c1 | / | -33* | / | 0 | / | / | / | ?
CC(=O)Oc1ccc(N(C(C)=O)S(=O)(=O)c2ccc(C)cc2)c2ccccc12 | -2 | -25* | -1 | / | 3 | -1 | -15 | /
CN(C)C(CNS(=O)(=O)c1cc([N+](=O)[O-])ccc1Cl)c1ccco1 (stereo not drawn) | -16 | -2.3* | -1 | / | -2 | 2 | / | -12
CC(C)(C)CC(=O)Nc1ccccc1N1CCN(c2ccccc2)CC1 | -4 | -19* | 2 | / | -9 | -11 | -18 | -14
CN(C)CCCn1c(=O)n(Cc2ccco2)c(=O)c2c3c(sc21)CCCCC3 | -6 | -26* | -1 | / | -13 | 1 | -20 | ?
CN1CCSc2ccc(C(=O)Nc3cccc(F)c3)cc21 | 6 | -23* | -1 | / | 5 | 0 | -2.8 | -5.5
COc1ccc(N(C)S(=O)(=O)c2cccc(C(=O)NC3CCCCC3C)c2)cc1 (stereo not drawn) | -6 | -27* | 0 | 4 | -13 | -3 | -6.9 | /
Cc1ccc(S(=O)(=O)N2CCOCC2)cc1NC(=O)COc1ccc(-c2nnco2)cc1 | -19 | -19* | 0 | -1 | 2 | -1 | -16 | ?
Cn1nc(C(=O)NNC(=O)COc2ccccc2)c2ccccc2c1=O | 3 | 13 | 0 | / | 5 | 0 | / | /
Cc1ccc(Nc2cc(C(=O)NCCCN3CCOCC3)c3ccccc3n2)cc1C | -5 | -22* | -1 | -2 | 1 | 2 | / | ?
CCN(CC)c1nc(Oc2ccc(C(=O)OC)cc2)nc(N2CCOCC2)n1 | 10 | -16* | 0 | / | -6 | -11 | -7.2 | -16
C=CCN1Cc2ccccc2[C@H]2OC(c3ccc(OCCCO)cc3)=N[C@@]2(CCS(=O)(=O)c2ccccc2)C1=O | / | / | / | -8 | / | / | / | /
Cn1c(CNC(=O)C2CCCCC2)cc2cc(Cl)ccc21 | 6 | 10 | 0 | 1 | 0 | 0 | / | /
O=C(/C=C/c1ccc(F)cc1)NC(=S)N1CCOCC1 | 2 | 11 | 3 | / | -1 | 0 | / | /
